Results reported in ChEMBL document CHEMBL2069306, “Sequences in the HSP90 promoter form G-quadruplex structures with selectivity for disubstituted phenyl bis-oxazole derivatives” (Bioorg Med Chem Lett, 2012).

Columns and labels:
Nucleic Acid [1] = assay: Binding affinity to human G4 telomeric quadruplex DNA assessed as change in melting temperature at 1 uM by FRET melting assay; format: nucleic-acid assay
Method in brief: (§1)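 FAM/TAMRA dual-labelled oligonucleotides diluted to 400 nM in 60 mM potassium cacodylate pH 7.4. Annealed at 95 °C for 10 min, then cooled to RT over 3–3.5 h. Compound diluted from a 1 mM stock (10% DMSO/90% 1 mM HCl) to 2× in buffer and mixed 1:1 with DNA. Fluorescence read every 0.5 °C over 30–100 °C with a 30 s hold. ΔTm from curve fitting; triplicate.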

Nucleic Acid [2] = assay: Binding affinity to human G4 telomeric quadruplex DNA assessed as change in melting temperature at 2 uM by FRET melting assay; format: nucleic-acid assay; method in brief: as §1
Nucleic Acid [3] = assay: Binding affinity to HSP90A quadruplex DNA assessed as change in melting temperature at 1 uM by FRET melting assay; format: nucleic-acid assay; settings: Homo sapiens; method in brief: as §1
Nucleic Acid [4] = assay: Binding affinity to HSP90A quadruplex DNA assessed as change in melting temperature at 2 uM by FRET melting assay; format: nucleic-acid assay; settings: Homo sapiens; method in brief: as §1
Nucleic Acid [5] = assay: Binding affinity to HSP90B quadruplex DNA assessed as change in melting temperature at 1 uM by FRET melting assay; format: nucleic-acid assay; settings: Homo sapiens; method in brief: as §1
Nucleic Acid [6] = assay: Binding affinity to HSP90B quadruplex DNA assessed as change in melting temperature at 2 uM by FRET melting assay; format: nucleic-acid assay; settings: Homo sapiens; method in brief: as §1
Nucleic Acid [7] = assay: Binding affinity to double stranded DNA assessed as change in melting temperature at 1 uM by FRET melting assay; format: nucleic-acid assay; method in brief: as §1
Nucleic Acid [8] = assay: Binding affinity to double stranded DNA assessed as change in melting temperature at 2 uM by FRET melting assay; format: nucleic-acid assay; method in brief: as §1
Nucleic Acid [9] = assay: Binding affinity to human 21-mer telomeric quadruplex F21T DNA assessed as change in melting temperature at 2 uM by FRET melting assay; format: nucleic-acid assay; method in brief: as §1
Nucleic Acid [10] = assay: Binding affinity to c-kit2 quadruplex DNA assessed as change in melting temperature at 2 uM by FRET melting assay; format: nucleic-acid assay; settings: Homo sapiens; method in brief: as §1
Nucleic Acid [11] = assay: Binding affinity to k-ras quadruplex DNA assessed as change in melting temperature at 2 uM by FRET melting assay; format: nucleic-acid assay; settings: Homo sapiens; method in brief: as §1
Nucleic Acid [12] = assay: Binding affinity to human 21-mer telomeric quadruplex F21T DNA assessed as change in melting temperature at 1 uM by FRET melting assay; format: nucleic-acid assay; method in brief: as §1
Nucleic Acid [13] = assay: Binding affinity to c-kit2 quadruplex DNA assessed as change in melting temperature at 1 uM by FRET melting assay; format: nucleic-acid assay; settings: Homo sapiens; method in brief: as §1
Nucleic Acid [14] = assay: Binding affinity to k-ras quadruplex DNA assessed as change in melting temperature at 1 uM by FRET melting assay; format: nucleic-acid assay; settings: Homo sapiens; method in brief: as §1
A549 = assay: Antiproliferative activity against human A549 cells after 96 hrs by neubauer haemocytometer analysis; format: functional, cell-based; settings: in the assay text read “sulforhodamine B assay” for “neubauer haemocytometer analysis”
Method in brief: (§2)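 Cancer lines seeded at 1000–4000 cells/well and WI38 fibroblasts at 6000/well, then grown 24 h. Compound added over a concentration range for 96 h. Cells fixed with 10% TCA (30 min, 4 °C), stained with 0.4% sulforhodamine B (15 min, RT), dye solubilized in 10 mM Tris base, A540 read. Normalized to untreated cells; IC50 interpolated at 50% absorbance. Triplicate.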

MCF7 = assay: Antiproliferative activity against human MCF7 cells after 96 hrs by neubauer haemocytometer analysis; format: functional, cell-based; settings: in the assay text read “sulforhodamine B assay” for “neubauer haemocytometer analysis”; method in brief: as §2
[15] = Antiproliferative activity against human RCC4 cells after 96 hrs by neubauer haemocytometer analysis; format: functional, cell-based; settings: in the assay text read “sulforhodamine B assay” for “neubauer haemocytometer analysis”; method in brief: as §2
[16] = Antiproliferative activity against human 786-O cells after 96 hrs by neubauer haemocytometer analysis; format: functional, cell-based; settings: 786-0; in the assay text read “sulforhodamine B assay” for “neubauer haemocytometer analysis”; method in brief: as §2
MIA PaCa-2 = assay: Antiproliferative activity against human MIAPaCa2 cells after 96 hrs by neubauer haemocytometer analysis; format: functional, cell-based; settings: in the assay text read “sulforhodamine B assay” for “neubauer haemocytometer analysis”; method in brief: as §2
WI-38 = assay: Antiproliferative activity against human WI38 cells after 96 hrs by neubauer haemocytometer analysis; format: cell-based; settings: in the assay text read “sulforhodamine B assay” for “neubauer haemocytometer analysis”; method in brief: as §2
duplex DNA [17] = assay: Binding affinity to duplex DNA assessed as change in melting temperature at 3 uM by FRET melting assay; settings: Homo sapiens
duplex DNA [18] = assay: as above; settings: Homo sapiens; remark: listed apart in the source
duplex DNA [19] = assay: as above; settings: Homo sapiens; remark: listed apart in the source

Row | ΔTm (Nucleic Acid [1]) [°C] | ΔTm (Nucleic Acid [2]) [°C] | ΔTm (Nucleic Acid [3]) [°C] | ΔTm (Nucleic Acid [4]) [°C] | ΔTm (Nucleic Acid [5]) [°C] | ΔTm (Nucleic Acid [6]) [°C] | ΔTm (Nucleic Acid [7]) [°C] | ΔTm (Nucleic Acid [8]) [°C] | SMILES | further results
1 | < 2 | < 2 | 7 | 14 | 2 | 6 | 0 | 0 | c1cc(-c2cnc(-c3ccc(OCCCN4CCCC4)cc3)o2)cc(-c2cnc(-c3ccc(OCCCN4CCCC4)cc3)o2)c1 | 
2 | < 2 | 2 | 8 | 8 | 8 | 9 | 1 | 1 | CC(C)N(Cc1ccc(-c2ncc(-c3cccc(-c4cnc(-c5ccc(CN(C(C)C)C(C)C)cc5)o4)c3)o2)cc1)C(C)C | 
3 | < 2 | < 2 | 5 | 8 | 3 | 6 | 1 | 1 | c1cc(-c2cnc(-c3cccc(CN4CCCCC4)c3)o2)cc(-c2cnc(-c3cccc(CN4CCCCC4)c3)o2)c1 | 
4 |  |  |  | < 5 |  | < 5 |  |  | CN1CCN(CCc2ccc(-c3ncc(-c4ccc(-c5cnc(-c6ccc(CCN7CCN(C)CC7)cc6)o5)cc4)o3)cc2)CC1 | ΔTm (Nucleic Acid [9]): < 5 °C; ΔTm (Nucleic Acid [10]): < 5 °C; ΔTm (Nucleic Acid [11]): < 5 °C
5 | < 2 | 2 | 7 | 16 | 3 | 12 | 0 | 0 | CN1CCN(Cc2ccc(-c3ncc(-c4cccc(-c5cnc(-c6ccc(CN7CCN(C)CC7)cc6)o5)c4)o3)cc2)CC1 | 
6 | 2 | 15 | 5 | 19 | 2 | 5 | 0 | 0 | c1cc(-c2cnc(-c3ccc(OCCCCN4CCCC4)cc3)o2)cc(-c2cnc(-c3ccc(OCCCCN4CCCC4)cc3)o2)c1 | 
7 | < 2 | 2 | 14 | 23 | 2 | 7 | 0 | 0 | CN1CCN(CCc2ccc(-c3ncc(-c4cccc(-c5cnc(-c6ccc(CCN7CCN(C)CC7)cc6)o5)c4)o3)cc2)CC1 | ΔTm (Nucleic Acid [12]): < 2 °C; ΔTm (Nucleic Acid [9]): 2 °C; ΔTm (Nucleic Acid [13]): < 2 °C; ΔTm (Nucleic Acid [10]): 2 °C; ΔTm (Nucleic Acid [14]): 7 °C; ΔTm (Nucleic Acid [11]): 17 °C; IC50 (A549): 1.02 µmol; IC50 (MCF7): 1.32 µmol; IC50 [15]: 0.94 µmol; IC50 [16]: 1.33 µmol; IC50 (MIA PaCa-2): 1.25 µmol; IC50 (WI-38): 2.59 µmol; ΔTm (duplex DNA [17]): < 1 °C; ΔTm (duplex DNA [18]): < 1 °C; ΔTm (duplex DNA [19]): < 1 °C
8 | < 2 | 2 | 6 | 6 | 5 | 6 | 0 | 0 | c1cc(-c2cnc(-c3ccc(CN4CCOCC4)cc3)o2)cc(-c2cnc(-c3ccc(CN4CCOCC4)cc3)o2)c1 | 
9 | 2 | 6 | 7 | 14 | 2 | 4 | 0 | 0 | c1cc(-c2cnc(-c3ccc(CN4CCCC4)cc3)o2)cc(-c2cnc(-c3ccc(CN4CCCC4)cc3)o2)c1 | 
10 | 3 | 7 | 8 | 9 | 9 | 11 | 1 | 1 | c1cc(-c2cnc(-c3ccc(CN4CCCCCC4)cc3)o2)cc(-c2cnc(-c3ccc(CN4CCCCCC4)cc3)o2)c1 | 
11 | < 2 | < 2 | 7 | 14 | 2 | 6 | 0 | 0 | c1cc(-c2cnc(-c3ccc(OCCN4CCCC4)cc3)o2)cc(-c2cnc(-c3ccc(OCCN4CCCC4)cc3)o2)c1 | 
